Measured values taken from ChEMBL document CHEMBL2169744, “Discovery and optimization of potent and selective imidazopyridine and imidazopyridazine mTOR inhibitors” (Bioorg Med Chem Lett, 2012).
In brackets after ≈: the same amount, converted by molar mass. Activity calls are given as the source filed them. The rule behind the calls is not given here.

Tests used:
[1] = Plasma protein binding in rat at 5 mg/kg, po; type: ADME, organism-based; set-up: dose 5 mg/kg, route oral; settings: read-out: PPB (converted)
[2] = Clearance in rat liver microsomes; type: ADME, Microsome; settings: read-out: CLH
[3] = AUC in rat at 0.5 mg/kg, iv; type: ADME, organism-based, Plasma; set-up: dose 0.5 mg/kg, route intravenous; settings: plasma
[4] = Clearance in human liver microsomes; type: ADME, Microsome; settings: read-out: CLH
Rattus norvegicus [5] = test: Drug metabolism in po dosed Sprague-Dawley rat assessed as imidazopyridine oxidation; type: ADME, organism-based; settings: in vivo
Rattus norvegicus [6] = test: Drug metabolism in po dosed Sprague-Dawley rat assessed as triazine amine glucuronide derivative; type: ADME, organism-based; settings: in vivo
Rattus norvegicus [7] = test: Drug metabolism in po dosed Sprague-Dawley rat assessed as pyrazole glucuronide derivative; type: ADME, organism-based; settings: in vivo
[8] = Drug excretion in iv dosed Sprague-Dawley rat urine; type: ADME, organism-based; settings: in vivo
[9] = Drug excretion in po dosed Sprague-Dawley rat urine; type: ADME, organism-based; settings: in vivo
[10] = Oral bioavailability in rat at 5 mg/kg; type: ADME, organism-based; settings: in vivo
Method in brief: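 Rat oral PK at 5.0 mpk in 1% Tween 80, 2% HPMC, 97% H2O, pH 2.2 (methanesulfonic acid).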

[11] = Volume of distribution at steady state in rat at 0.5 mg/kg, iv; type: ADME, organism-based; set-up: dose 0.5 mg/kg, route intravenous; settings: in vivo, read-out: Vdss
[12] = Half life in rat at 0.5 mg/kg, iv; type: ADME, organism-based; set-up: dose 0.5 mg/kg, route intravenous; settings: in vivo
[13] = Clearance in rat at 0.5 mg/kg, iv; type: ADME, organism-based; set-up: dose 0.5 mg/kg, route intravenous; settings: in vivo
[14] = Antitumor activity against human U87MG cells xenografted in mouse assessed as tumor growth inhibition at 30 mg/kg, po administered BID for 2 weeks relative to vehicle-treated control; type: functional, U-87MG ATCC; settings: U-87 MG, 336 h, read-out: TGI
Method in brief: (§1)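 Mice bearing established U87-MG tumours dosed orally with vehicle or compound at 10, 30 or 60 mg/kg QD or 30 mg/kg BID for 2 weeks. Tumour volume (mm3) tracked, mean ± SE, n = 10. TGI relative to vehicle controls; significance by repeated-measures ANOVA followed by Dunnett's test.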

[15] = Antitumor activity against human U87MG cells xenografted in mouse assessed as tumor growth inhibition at 60 mg/kg, po administered QD for 2 weeks relative to vehicle-treated control; type: functional, U-87MG ATCC; settings: U-87 MG, 336 h, read-out: TGI; method in brief: as §1
U-87MG ATCC [16] = test: Antitumor activity against human U87MG cells xenografted in po dosed mouse assessed as tumor growth inhibition administered BID for 2 weeks; type: functional, organism-based; method in brief: as §1
Mus musculus [17] = test: Toxicity in mouse assessed adverse effects at 60 mg/kg, po administered QD for 7 days relative to vehicle-treated control; type: organism-based; set-up: dose 60 mg/kg, route oral; settings: in vivo, 168 h
Method in brief: (§2)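 Seven-day tolerability study in mice, n = 5 per group. Oral dosing QD at 60 or 100 mg/kg. Body weight monitored; animals with average weight loss >20% removed from study.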

U-87MG ATCC [18] = test: Antitumor activity against human U87MG cells xenografted in po dosed mouse assessed as tumor growth inhibition administered QD for 2 weeks; type: functional, organism-based; method in brief: as §1
Mus musculus [19] = test: Toxicity in mouse assessed weight loss at 100 mg/kg, po administered QD for 7 days measured on day 3 relative to vehicle-treated control; type: organism-based; set-up: dose 100 mg/kg, route oral; settings: in vivo, 168 h; method in brief: as §2
Mus musculus [20] = test: Inhibition of mTORC1 in po dosed mouse assessed as inhibition of HGF-induced pS6-phosphorylation in liver tissue at 100 mg/kg, po measured at 24 hrs; type: functional, organism-based; set-up: dose 100 mg/kg
Method in brief: (§3)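 Time course in mouse liver: single oral dose of 100 mg/kg, sampled at 3, 6, 8 and 24 h. Inhibition of HGF-induced pAKT (S473 and T308) and pS6 in liver tissue measured against vehicle controls.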

Mus musculus [21] = test: Inhibition of mTORC1 in po dosed mouse assessed as inhibition of HGF-induced pS6-phosphorylation in liver tissue at 100 mg/kg, po measured at >8 hrs; type: functional, organism-based; set-up: dose 100 mg/kg; method in brief: as §3
Mus musculus [22] = test: Inhibition of PI3Kalpha in po dosed mouse assessed as inhibition of HGF-induced AKT Thr308-phosphorylation in liver tissue at 100 mg/kg, po measured at 24 hrs; type: functional, organism-based; set-up: dose 100 mg/kg; method in brief: as §3
Mus musculus [23] = test: Inhibition of PI3Kalpha in po dosed mouse assessed as inhibition of HGF-induced AKT Thr308-phosphorylation in liver tissue at 100 mg/kg, po measured at >8 hrs; type: functional, organism-based; set-up: dose 100 mg/kg; method in brief: as §3
Mus musculus [24] = test: Inhibition of mTORC2 in po dosed mouse assessed as inhibition of HGF-induced AKT Ser473-phosphorylation in liver tissue at 100 mg/kg, po measured at 24 hrs; type: functional, organism-based; set-up: dose 100 mg/kg; method in brief: as §3
Mus musculus [25] = test: Inhibition of mTORC2 in po dosed mouse assessed as inhibition of HGF-induced AKT Ser473-phosphorylation in liver tissue at 100 mg/kg, po measured at >8 hrs; type: functional, organism-based; set-up: dose 100 mg/kg; method in brief: as §3
Mus musculus [26] = test: Inhibition of PI3Kalpha in po dosed mouse assessed as inhibition of HGF-induced AKT Thr308-phosphorylation in liver tissue after 6 hrs; type: functional, organism-based
Method in brief: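 Single oral dose to mice of vehicle (50% PEG400, 1% Pluronic F68, pH 2.2 with MSA) or compound at 10, 30 or 100 mg/kg, n = 3 per dose. HGF-stimulated liver taken at 6 h; pAKT (S473, T308) and pS6RP measured in lysate by MSD assay. Plasma drug levels measured. Factorial ANOVA versus vehicle, then Dunnett's test.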

[27] = Oral bioavailability in rat at 1 mg/kg; type: ADME, organism-based; settings: in vivo
[28] = Half life in rat at 1 mg/kg, iv; type: ADME, organism-based; set-up: dose 1 mg/kg, route intravenous; settings: in vivo
[29] = Clearance in rat at 1 mg/kg, iv; type: ADME, organism-based; set-up: dose 1 mg/kg, route intravenous; settings: in vivo
[30] = Volume of distribution at steady state in rat at 1 mg/kg, iv; type: ADME, organism-based; set-up: dose 1 mg/kg, route intravenous; settings: in vivo, read-out: Vdss
[31] = Apparent permeability from basal to apical side of pig LLC-PK1 cells; type: ADME, cell-based, Sus scrofa
[32] = Efflux ratio of apparent permeability from basal to apical to apical to basal side of pig LLC-PK1 cells; type: ADME, cell-based, Sus scrofa
[33] = Solubility of the compound in 0.01 N HCl; type: physicochemical; settings: 0.01 N HCl; read-out: solubility
[34] = Apparent permeability from apical to basal side of pig LLC-PK1 cells; type: ADME, cell-based, Sus scrofa
[35] = Solubility of the compound in phosphate buffered saline; type: physicochemical
[36] = Solubility of the compound in simulated intestinal fluid; type: physicochemical
[37] = Inhibition of mTORC1-mediated pS6 Ser240/244-phosphorylation in human U87MG cells; type: cell-based, U-87MG ATCC; settings: U-87 MG
Method in brief: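 Cell assay in U87MG cells measuring phosphorylation of the mTOR substrate S6 (S240/244), n ≥ 2.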

[38] = Inhibition of mTORC1-mediated 4EBP1-phosphorylation in human U87 cells; type: cell-based, U-87MG ATCC; settings: Homo sapiens, U-87 MG; read-out: IC50
[39] = Inhibition of mTORC2-mediated AKT Ser473-phosphorylation in human U87 cells; type: cell-based, U-87MG ATCC; settings: U-87 MG
Method in brief: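 Cell assay in U87 cells measuring pAKT (S473), n ≥ 2.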

[40] = biological target: Phosphatidylinositol 4,5-bisphosphate 3-kinase catalytic subunit beta isoform (Homo sapiens, UniProt P42338); test: Inhibition of PI3Kbeta by AlphaScreen assay
[41] = biological target: Phosphatidylinositol 4,5-bisphosphate 3-kinase catalytic subunit alpha isoform (Homo sapiens, UniProt P42336); test: Inhibition of PI3Kalpha by AlphaScreen assay
Mus musculus [42] = species on record: Mus musculus; test: animal or person; settings: Liver, 6 h
Mus musculus [43] = species on record: Mus musculus; test: animal or person; settings: Liver, 6 h; remark: listed apart in the source

Chain of Phosphatidylinositol 4,5-bisphosphate 3-kinase catalytic subunit alpha isoform (P42336 whole entry, canonical isoform): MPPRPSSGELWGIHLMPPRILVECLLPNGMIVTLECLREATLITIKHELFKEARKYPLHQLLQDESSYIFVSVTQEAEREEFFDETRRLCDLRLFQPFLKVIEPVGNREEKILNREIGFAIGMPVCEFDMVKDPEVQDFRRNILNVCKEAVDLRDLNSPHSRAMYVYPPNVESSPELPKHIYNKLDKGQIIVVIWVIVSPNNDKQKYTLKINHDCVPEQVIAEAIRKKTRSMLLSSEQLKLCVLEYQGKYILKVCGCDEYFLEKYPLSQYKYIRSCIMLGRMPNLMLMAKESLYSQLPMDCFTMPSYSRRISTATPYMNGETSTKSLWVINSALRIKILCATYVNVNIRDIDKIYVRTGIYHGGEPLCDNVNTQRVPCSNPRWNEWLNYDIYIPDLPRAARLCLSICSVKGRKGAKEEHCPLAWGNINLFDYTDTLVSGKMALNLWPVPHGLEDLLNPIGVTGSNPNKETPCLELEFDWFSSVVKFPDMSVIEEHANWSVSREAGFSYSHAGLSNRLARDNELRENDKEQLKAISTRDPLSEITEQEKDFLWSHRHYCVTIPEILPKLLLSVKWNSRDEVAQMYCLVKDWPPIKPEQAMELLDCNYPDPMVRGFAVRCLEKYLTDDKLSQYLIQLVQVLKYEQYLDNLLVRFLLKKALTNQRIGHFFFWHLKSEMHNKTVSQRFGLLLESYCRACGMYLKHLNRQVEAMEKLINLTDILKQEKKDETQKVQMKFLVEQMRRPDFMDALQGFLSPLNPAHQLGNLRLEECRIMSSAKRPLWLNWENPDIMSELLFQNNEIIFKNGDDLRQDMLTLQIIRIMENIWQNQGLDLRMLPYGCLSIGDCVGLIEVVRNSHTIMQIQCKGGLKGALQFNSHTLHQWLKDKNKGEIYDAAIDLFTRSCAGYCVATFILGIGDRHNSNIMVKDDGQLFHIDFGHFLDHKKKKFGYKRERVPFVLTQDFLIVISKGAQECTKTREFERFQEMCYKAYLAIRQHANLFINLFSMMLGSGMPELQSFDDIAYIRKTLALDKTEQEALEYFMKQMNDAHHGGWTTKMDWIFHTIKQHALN
Chain of Phosphatidylinositol 4,5-bisphosphate 3-kinase catalytic subunit beta isoform (P42338 whole entry, canonical isoform): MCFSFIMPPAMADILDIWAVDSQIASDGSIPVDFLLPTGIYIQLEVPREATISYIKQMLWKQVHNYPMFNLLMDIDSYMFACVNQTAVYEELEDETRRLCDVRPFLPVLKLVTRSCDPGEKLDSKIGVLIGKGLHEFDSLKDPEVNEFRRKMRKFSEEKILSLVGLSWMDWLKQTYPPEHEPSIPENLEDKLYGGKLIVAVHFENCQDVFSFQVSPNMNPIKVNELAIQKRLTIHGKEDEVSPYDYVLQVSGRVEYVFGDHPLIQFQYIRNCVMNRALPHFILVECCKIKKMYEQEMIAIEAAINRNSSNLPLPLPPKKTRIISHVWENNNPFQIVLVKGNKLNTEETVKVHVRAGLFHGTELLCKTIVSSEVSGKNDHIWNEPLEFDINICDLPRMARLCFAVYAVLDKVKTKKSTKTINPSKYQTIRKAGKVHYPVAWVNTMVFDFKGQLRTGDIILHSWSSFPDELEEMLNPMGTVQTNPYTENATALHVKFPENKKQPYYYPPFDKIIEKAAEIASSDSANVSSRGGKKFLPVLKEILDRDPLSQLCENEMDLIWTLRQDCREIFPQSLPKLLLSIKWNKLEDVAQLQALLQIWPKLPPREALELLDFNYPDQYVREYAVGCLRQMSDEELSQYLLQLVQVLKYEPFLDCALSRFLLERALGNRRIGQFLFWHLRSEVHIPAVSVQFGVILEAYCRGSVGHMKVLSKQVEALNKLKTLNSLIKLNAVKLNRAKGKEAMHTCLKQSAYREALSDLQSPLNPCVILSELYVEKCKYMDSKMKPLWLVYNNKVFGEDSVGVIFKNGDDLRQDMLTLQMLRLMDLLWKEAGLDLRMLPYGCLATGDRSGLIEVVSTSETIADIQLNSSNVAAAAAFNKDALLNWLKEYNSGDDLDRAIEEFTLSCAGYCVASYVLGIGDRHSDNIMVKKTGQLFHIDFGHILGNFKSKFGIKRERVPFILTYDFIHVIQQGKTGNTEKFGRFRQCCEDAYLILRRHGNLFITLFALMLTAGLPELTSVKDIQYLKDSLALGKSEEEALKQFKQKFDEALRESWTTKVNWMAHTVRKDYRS

## Cc1nc(N)nc(-c2c(Nc3cc[nH]n3)nc3ccccn23)n1
[1]
  fraction unbound: 0.023
[2]
  microsomal CLint: 29 µL/min/mg
[3]
  AUC: 1.8 µM·h
[4]
  microsomal CLint: 24 µL/min/mg
Rattus norvegicus [5]
  Drug metabolism: Active
Rattus norvegicus [6]
  Drug metabolism: Active
Rattus norvegicus [7]
  Drug metabolism: Active
[8]
  Drug excretion: Active
[9]
  Drug excretion: Active
[10]
  bioavailability: 24%
[11]
  Vd: 1.14 L/kg
[12]
  half-life: 26.4 min
[13]
  clearance: 30 mL/min/kg
[14]
  inhibition in vivo at 30 mg/kg: 84%
[15]
  inhibition in vivo at 60 mg/kg: 82%
U-87MG ATCC [16]
  TGI: Dose-dependent effect
Mus musculus [17]
  Activity: Non-toxic
U-87MG ATCC [18]
  TGI: Dose-dependent effect
Mus musculus [19]
  Activity: > 20%
Mus musculus [20]
  inhibition: inactive
Mus musculus [21]
  inhibition: Active
Mus musculus [22]
  inhibition: inactive
Mus musculus [23]
  inhibition: Active
Mus musculus [24]
  inhibition: inactive
Mus musculus [25]
  inhibition: Active
Mus musculus [26]
  inhibition: Dose-dependent effect
[27]
  bioavailability: 24%
[28]
  half-life: 27 min
[29]
  clearance: 30 mL/min/kg
[30]
  Vd: 1.1 L/kg
[31]
  Papp B→A: 33.7 ×10⁻⁶ cm/s
[32]
  efflux ratio: 2.4
[33]
  solubility: > 200 µg/mL
[34]
  Papp A→B: 13.8 ×10⁻⁶ cm/s
[35]
  solubility: 6.3 µg/mL (≈ 20.5 µM)
[36]
  solubility: 27 µg/mL (≈ 87.9 µM)
[37]
  IC50: 69 nM
[38]
  IC50: 162 nM
[39]
  IC50: 19 nM
[40]
  IC50: 1130 nM
[41]
  IC50: 590 nM
Mus musculus [42]
  IC50: 71 nM
Mus musculus [43]
  IC50: 53 nM
